How the values were obtained:
[1] = tested on: Escherichia coli BL21(DE3); experiment: Inhibition of beta-glucuronidase in Escherichia coli BL21 (DE3) using pNPG as substrate at 50 uM preincubated for 30 mins followed by substrate addition measured after 1 hr relative to control
Summary of the method: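 BL21(DE3) E. coli grown overnight and diluted to OD600 0.1 in LB. Cells treated with compound (50, 10 or 2 μM) for 30 min at 37 °C, then pNPG (40 mM stock) added for 1 h. Cells pelleted at 6000g; supernatant quenched with NaOH and read at OD405. Activity given as % of a 1% DMSO control.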

[2] = tested on: Escherichia coli; experiment: Inhibition of N-terminal His-tagged Escherichia coli beta-glucuronidase expressed in Escherichia coli BL21 (DE3) assessed as residual activity using pNPG as substrate at 10 uM preincubated for 30 mins followed by substrate addition measured after 1 hr relative to control
Summary of the method: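 Purified E. coli βG (20 ng) preincubated with 10 μM compound for 30 min at 37 °C in PBS pH 7.5 with 10% DMSO and 0.05% BSA. pNPG (20 mM stock) then added for 1 h, quenched with 2 N NaOH, and read at OD405. Result given as % activity versus a 10% DMSO control; n = 3.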

[3] = Inhibition of N-terminal His-tagged Escherichia coli beta-glucuronidase expressed in Escherichia coli BL21 (DE3) using pNPG as substrate preincubated for 30 mins followed by substrate addition measured after 1 hr
Summary of the method: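 Purified E. coli βG (20 ng) preincubated 30 min at 37 °C with compound (0.64–10 000 nM) in PBS pH 7.5 containing 10% DMSO and 0.05% BSA. pNPG (20 mM stock) then added for 1 h, quenched with 2 N NaOH, and pNP read at 405 nm. IC50 derived from a four-parameter curve fit; SD of n = 3.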

[4] = target: T1, beta-glucuronidase (Homo sapiens, UniProt P08236); experiment: Inhibition of N-terminal His-tagged human beta-glucuronidase expressed in Escherichia coli BL21 (DE3) assessed as residual activity using pNPG as substrate at 10 uM preincubated for 30 mins followed by substrate addition measured after 1 hr relative to control; conditions: probe pNPG, read-out: Activity
T1 sequence (P08236 whole entry): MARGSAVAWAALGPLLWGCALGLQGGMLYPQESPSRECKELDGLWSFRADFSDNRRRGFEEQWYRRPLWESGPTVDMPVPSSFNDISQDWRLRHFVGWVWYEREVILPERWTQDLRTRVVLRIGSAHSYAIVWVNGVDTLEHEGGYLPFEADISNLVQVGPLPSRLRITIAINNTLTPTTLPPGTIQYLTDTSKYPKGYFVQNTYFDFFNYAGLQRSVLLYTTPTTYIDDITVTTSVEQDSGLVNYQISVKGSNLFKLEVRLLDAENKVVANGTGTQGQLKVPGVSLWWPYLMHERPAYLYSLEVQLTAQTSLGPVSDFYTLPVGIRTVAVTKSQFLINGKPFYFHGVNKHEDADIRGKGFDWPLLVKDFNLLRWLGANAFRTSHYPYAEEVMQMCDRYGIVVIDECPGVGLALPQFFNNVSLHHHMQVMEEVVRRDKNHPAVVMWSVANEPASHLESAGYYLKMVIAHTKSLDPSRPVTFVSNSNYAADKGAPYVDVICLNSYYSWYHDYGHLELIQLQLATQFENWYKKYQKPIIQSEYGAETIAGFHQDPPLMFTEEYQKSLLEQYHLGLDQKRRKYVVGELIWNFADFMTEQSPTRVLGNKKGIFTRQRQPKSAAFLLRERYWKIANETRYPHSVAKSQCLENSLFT

[5] = tested on: Escherichia coli; experiment: Toxicity against Escherichia coli BL21(DE3) assessed as effect on cell growth at 100 uM after 6 hrs
Summary of the method: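 BL21(DE3) E. coli (diluted to OD600 0.1 in LB after overnight growth) incubated with compound at a final 100 μM, shaking at 37 °C for 6 h. Growth measured by OD600; viability given as % of the untreated control.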

Cc1ccc(Nc2nc3cc(F)ccc3c3[nH]nc(N)c23)cc1
inhibition [1]: > 80% | Activity [2]: 6.84% | IC50 [3]: 38.1 nM | activity at 1 h, 10 µM [4]: 91.5% | Activity [5]: Toxic

COc1cc(/C=C2\CNC/C(=C\c3cc(OC)c(OC)c(OC)c3)C2=O)cc(OC)c1OC
Activity [2]: 111% | activity at 1 h, 10 µM [4]: 107%

COc1ccc(-c2nc3c4ccoc4c4ccccc4c3[nH]2)cc1
Activity [2]: 112% | activity at 1 h, 10 µM [4]: 85.4%

Nc1n[nH]c2c1c(Nc1ccc(Cl)cc1)nc1ccccc12
inhibition [1]: > 80% | Activity [2]: 4.57% | IC50 [3]: 34.8 nM | activity at 1 h, 10 µM [4]: 98.8% | Activity [5]: Toxic

Nc1n[nH]c2c1c(Nc1ccccc1O)nc1ccccc12
Activity [2]: 12% | IC50 [3]: 613 nM | activity at 1 h, 10 µM [4]: 85.6%

CNC(=S)N/N=C1\C(=O)c2ccccc2-c2occc21
Activity [2]: 104% | activity at 1 h, 10 µM [4]: 86.8%

Cc1cccc2c1nc(Nc1ccc(Cl)cc1)c1c(N)n[nH]c12
Activity [2]: 9.04% | IC50 [3]: 238 nM | activity at 1 h, 10 µM [4]: 88.3%

CCOC(=O)CN1C(=O)S/C(=C/c2ccc3cc(F)ccc3n2)C1=O
Activity [2]: 111% | activity at 1 h, 10 µM [4]: 87.9%

Cc1cccc(Nc2nc3ccccc3c3[nH]nc(N)c23)c1
Activity [2]: 80.7% | IC50 [3]: > 10000 nM | activity at 1 h, 10 µM [4]: 86.5%

O=C1S/C(=C/c2ccc3cc(F)ccc3n2)C(=O)N1CCN1CCCC1
Activity [2]: 99.2% | activity at 1 h, 10 µM [4]: 102%

O=C(O)[C@@H](O)[C@H]1OC(=O)[C@H](O)[C@H]1O [D-SACCHARIC ACID 1,4-LACTONE]
Activity [2]: 75.7% | IC50 [3]: > 10000 nM | activity at 1 h, 10 µM [4]: 33.5%

CCOC(=O)CSc1nc2ccccc2c2sc(C(=O)OCC)c(N)c12
Activity [2]: 101% | activity at 1 h, 10 µM [4]: 108%

Nc1n[nH]c2c1c(Nc1ccc(Cl)cc1)nc1ccc(Br)cc12
inhibition [1]: > 80% | Activity [2]: 16.4% | IC50 [3]: 18 nM | activity at 1 h, 10 µM [4]: 107% | Activity [5]: Toxic

O=C1S/C(=C/c2ccc3cc(F)ccc3n2)C(=O)N1CCN1CCCCC1
Activity [2]: 107% | activity at 1 h, 10 µM [4]: 96.5%

c1ccc2c(c1)c1nonc1c1ccoc21
Activity [2]: 111% | activity at 1 h, 10 µM [4]: 82.7%

COc1cc(/C=C2\CN(C(=O)CN(C)C)C/C(=C\c3cc(OC)c(OC)c(OC)c3)C2=O)cc(OC)c1OC
Activity [2]: 34.1% | activity at 1 h, 10 µM [4]: 92.4%

CC(=O)c1ccc(Nc2nc3ccccc3c3[nH]nc(N)c23)cc1
Activity [2]: 6% | IC50 [3]: 133 nM | activity at 1 h, 10 µM [4]: 83.4%

Nc1n[nH]c2c1c(Nc1ccc([N+](=O)[O-])cc1)nc1ccccc12
Activity [2]: 46.5% | IC50 [3]: 9200 nM | activity at 1 h, 10 µM [4]: 90.9%

Nc1n[nH]c2c1cnc1ccccc12
Activity [2]: 99.3% | activity at 1 h, 10 µM [4]: 79.4%

Nc1n[nH]c2c1c(Nc1ccc(O)cc1)nc1ccccc12
Activity [2]: 8.67% | IC50 [3]: 626 nM | activity at 1 h, 10 µM [4]: 106%

Nc1n[nH]c2c1c(Nc1ccc(Cl)cc1)nc1ccc(Cl)cc12
inhibition [1]: > 80% | Activity [2]: 6.35% | IC50 [3]: 55.6 nM | activity at 1 h, 10 µM [4]: 88.2% | Activity [5]: Toxic

O=C(O)CN1C(=O)S/C(=C/c2ccc3cc(F)ccc3n2)C1=O
Activity [2]: 109% | activity at 1 h, 10 µM [4]: 85.9%

Nc1n[nH]c2c1c(Nc1ccc(C(=O)O)cc1)nc1ccccc12
Activity [2]: 19% | IC50 [3]: 154 nM | activity at 1 h, 10 µM [4]: 102%

Nc1n[nH]c2c1c(O)nc1ccccc12
Activity [2]: 99% | activity at 1 h, 10 µM [4]: 83%

Fc1ccc(-c2cc(-c3ccc4cc(F)ccc4n3)n(-c3ccccc3)n2)cc1
Activity [2]: 113% | activity at 1 h, 10 µM [4]: 88.9%

CCOc1ccc(NC(=S)N(CCO)Cc2cc3cc(C)cc(C)c3[nH]c2=O)cc1
Activity [2]: 8.83% | IC50 [3]: 846 nM

Nc1n[nH]c2c1c(Nc1cccc(Cl)c1)nc1ccccc12
Activity [2]: 14.9% | IC50 [3]: 308 nM | activity at 1 h, 10 µM [4]: 94.1%

Fc1ccc2nc(/C=N/NC3=NCCN3)ccc2c1
Activity [2]: 112% | activity at 1 h, 10 µM [4]: 99%

Fc1ccc(-c2cc(-c3ccc4cc(F)ccc4n3)nn2-c2ccccc2)cc1
Activity [2]: 114% | activity at 1 h, 10 µM [4]: 82.2%

CCN(CC)CCNC(=O)c1ccc(/N=C2/c3ccccc3C(=O)c3c2ccn3Cc2ccccc2)cc1
Activity [2]: 87.4% | activity at 1 h, 10 µM [4]: 86.9%

CN(C)CCCN1C(=O)S/C(=C/c2ccc3cc(F)ccc3n2)C1=O
Activity [2]: 112% | activity at 1 h, 10 µM [4]: 80.2%

COc1ccc(-c2cc3ccccc3nc2C2CC(c3cc(OC)c(OC)c(OC)c3)=NN2C(N)=S)cc1 (centres undefined)
Activity [2]: 114% | activity at 1 h, 10 µM [4]: 89.5%

Nc1n[nH]c2c1c(N)nc1ccccc12
Activity [2]: 86.3% | activity at 1 h, 10 µM [4]: 83.9%

O=C1NC(=O)/C(=C\c2ccc3cc(F)ccc3n2)S1
Activity [2]: 115% | activity at 1 h, 10 µM [4]: 88.9%

COc1ccc(-c2cc3cc(F)ccc3nc2/C=C2\SC(=O)NC2=O)cc1
Activity [2]: 99.1% | activity at 1 h, 10 µM [4]: 84.6%

Cc1ccc(Nc2nc3ccc(Cl)cc3c3[nH]nc(N)c23)cc1
inhibition [1]: > 80% | Activity [2]: 6.13% | IC50 [3]: 14.4 nM | activity at 1 h, 10 µM [4]: 91.5% | Activity [5]: Toxic

Nc1n[nH]c2c1c(Nc1ccccc1)nc1ccccc12
Activity [2]: 2.33% | activity at 1 h, 10 µM [4]: 106%

Cc1ccc(Nc2nc3ccc(Br)cc3c3[nH]nc(N)c23)cc1
inhibition [1]: > 80% | Activity [2]: 12.1% | IC50 [3]: 55.3 nM | activity at 1 h, 10 µM [4]: 97.9% | Activity [5]: Toxic

CCOc1nc2ccccc2c2[nH]nc(N)c12
Activity [2]: 102% | activity at 1 h, 10 µM [4]: 80.5%

Nc1n[nH]c2c1c(Nc1ccc(C(F)(F)F)cc1)nc1ccccc12
Activity [2]: 5.66% | IC50 [3]: 98.2 nM | activity at 1 h, 10 µM [4]: 101%

Nc1n[nH]c2c1c(Nc1ccccc1Cl)nc1ccccc12
Activity [2]: 10.3% | IC50 [3]: 281 nM | activity at 1 h, 10 µM [4]: 79.8%

Nc1n[nH]c2c1c(Nc1ccc(Cl)cc1)nc1cc(F)ccc12
Activity [2]: 6.78% | IC50 [3]: 29.6 nM | activity at 1 h, 10 µM [4]: 92.8%

O=C1c2ccccc2-c2c(N3CCC(O)CC3)nc3ccccc3c21
Activity [2]: 74.9% | activity at 1 h, 10 µM [4]: 80.6%

Cc1cc2c(n1CCCN(C)CCCn1c(C)cc3c1C(=O)c1ccccc1C3=O)C(=O)c1ccccc1C2=O
Activity [2]: 73.5% | activity at 1 h, 10 µM [4]: 79.8%

Cc1ccc(Nc2nc3c(C)cccc3c3[nH]nc(N)c23)cc1
Activity [2]: 6.8% | IC50 [3]: 24.7 nM | activity at 1 h, 10 µM [4]: 85.7%

Nc1n[nH]c2c1c(Nc1cccc(O)c1)nc1ccccc12
Activity [2]: 6% | IC50 [3]: 884 nM | activity at 1 h, 10 µM [4]: 78.3%

Cc1ccccc1Nc1nc2ccccc2c2[nH]nc(N)c12
Activity [2]: 14.8% | IC50 [3]: 673 nM | activity at 1 h, 10 µM [4]: 93.6%

NC(=S)N/N=C/c1ccc2cc(F)ccc2n1
Activity [2]: 112% | activity at 1 h, 10 µM [4]: 78.5%

COc1cc(C(=O)C2CC2c2ccc3ccccc3n2)cc(OC)c1OC (centres undefined)
Activity [2]: 112% | activity at 1 h, 10 µM [4]: 85.4%

Nc1ccc(Nc2nc3ccccc3c3[nH]nc(N)c23)cc1
Activity [2]: 11.3% | IC50 [3]: 598 nM | activity at 1 h, 10 µM [4]: 62.2%
